The record followed here is ChEMBL document CHEMBL4138116, “New bicyclic brominated furanones as potent autoinducer-2 quorum-sensing inhibitors against bacterial biofilm formation” (Eur J Med Chem, 2017).

Data set [1] has as its system Fusobacterium nucleatum. As to the kind of experiment: Inhibition of Fusobacterium nucleatum ATCC 25586 AI-2 assessed as decrease in biofilm formation at 0.02 to 0.2 uM.
The test system of data set [2] is Fusobacterium nucleatum. As to the kind of experiment: Inhibition of Fusobacterium nucleatum AI-2-mediated biofilm formation of Tannerella forsythia ATCC 43037 assessed as biofilm average depth at 2 uM incubated for 48 hrs under anaerobic condition by confocal laser scanning microscopic method (reference value: 5.29 um).
Data set [3] deals with THP-1. The data set is described as follows: Effect on host cell immune response in human THP1 cells assessed as upregulation of IL-6 mRNA expression at 2 uM after 24 hrs by RT-PCR method. The format is ADME, cell-based. The note with it: thp-1, 24 h. In short, it runs like this:
(§1)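 THP-1 cells (1 × 10^6 cells/well) or HGFs (2 × 10^5 cells/well) in 6-well plates were incubated 24 h at 37 °C with or without compound, with LPS as comparator. Total RNA (1 µg) was reverse-transcribed, and IL-6 and IL-8 mRNA were quantified by SYBR Green real-time PCR (40 cycles of 95 °C for 15 s and 60 °C for 1 min). Runs were done three times in triplicate.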

The test system of data set [4] is Fusobacterium nucleatum. The data set is described as follows: Inhibition of Fusobacterium nucleatum AI-2-mediated biofilm formation of Fusobacterium nucleatum ATCC 25586 assessed as biofilm biomass at 2 uM incubated for 48 hrs under anaerobic condition by confocal laser scanning microscopic method (reference value: 2.99 um'3/um'2).
Data set [5] concerns Fusobacterium nucleatum. As to the kind of experiment: Inhibition of Fusobacterium nucleatum AI-2-mediated biofilm formation of Porphyromonas gingivalis ATCC 33277 assessed as biofilm average depth at 2 uM incubated for 48 hrs under anaerobic condition by confocal laser scanning microscopic method (reference value: 4.87 um).
The nature of data set [6]: Cytotoxicity against human HOK16B assessed as effect on cell viability at 2 uM incubated for 24 hrs by CCK8 assay. In outline: (§2)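 Cells in 96-well plates were exposed to compound for 24 h, with viability read by CCK-8 against a non-treated control. THP-1 (RPMI 1640, 10% FBS) was seeded at 1 × 10^5 cells/well and treated directly. HGFs (DMEM, 10% FBS) at 2 × 10^4 and HOK-16B (keratinocyte basal medium) at 5 × 10^4 cells/well were treated after reaching 85% confluence. Runs were done three times in triplicate.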
In general terms: Formazan colour is commonly taken as a measure of viable cells.

Data set [7] relates to THP-1. The data set is described as follows: Cytotoxicity against human THP1 cells assessed as effect on cell viability at 2 uM incubated for 24 hrs by CCK8 assay. Format: cell-based. The note with it: thp-1, 24 h. In outline: as §2
Data set [8] relates to Fusobacterium nucleatum. The data set is described as follows: Inhibition of Fusobacterium nucleatum AI-2-mediated biofilm formation of Fusobacterium nucleatum ATCC 25586 assessed as biofilm formation at 2 uM incubated for 48 hrs under anaerobic condition by crystal violet staining-based assay (reference value: 100%). Set-up: scale not given: the % may be the effect or the level left. In outline: (§3)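 Crystal-violet biofilm assay on glass slips in 24-well plates with 10% (v/v) F. nucleatum AI-2 and compound at 0.002–2 mM. Inocula were F. nucleatum 2 × 10^7, P. gingivalis 2 × 10^8 and T. forsythia 2 × 10^8 bacteria/mL, held 48 h anaerobically (10% H2, 10% CO2, 80% N2). Slips were washed three times with PBS, stained with 1% crystal violet for 10 min, destained with acetone–alcohol (20:80) and read at A595.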

For data set [9], the system named is Fusobacterium nucleatum. As to the kind of experiment: Inhibition of Fusobacterium nucleatum AI-2-mediated biofilm formation of Tannerella forsythia ATCC 43037 assessed as biofilm biomass at 2 uM incubated for 48 hrs under anaerobic condition by confocal laser scanning microscopic method (reference value: 4.05 um'3/um'2).
For data set [10], the system named is Tannerella forsythia. The data set is described as follows: Inhibition of Tannerella forsythia ATCC 43037 planktonic growth at […] incubated for 48 hrs under anaerobic condition by spectrophotometric method. The format is organism-based. In short, it runs like this: (§4)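 F. nucleatum, P. gingivalis or T. forsythia were grown planktonically for 48 h at 37 °C under anaerobic conditions with compound at 2 mM. Growth was monitored by absorbance at 600 nm.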

Data set [11] can be described thus: Effect on host cell immune response in human gingival fibroblasts assessed as upregulation of IL-6 mRNA expression at 2 uM after 24 hrs by RT-PCR method. Format: ADME. In short, it runs like this: as §1
For data set [12], the system named is THP-1. The data set is described as follows: Effect on host cell immune response in human THP1 cells assessed as upregulation of IL-8 mRNA expression at 2 uM after 24 hrs by RT-PCR method. Format: ADME, cell-based. To be noted: thp-1, 24 h. In outline: as §1
For data set [13], the system named is Fusobacterium nucleatum. As to the kind of experiment: Inhibition of Fusobacterium nucleatum AI-2-mediated biofilm formation of Porphyromonas gingivalis ATCC 33277 assessed as biofilm biomass at 2 uM incubated for 48 hrs under anaerobic condition by confocal laser scanning microscopic method (reference value: 3.73 um'3/um'2).
Data set [14] can be described thus: Effect on host cell immune response in human gingival fibroblasts assessed as upregulation of IL-8 mRNA expression at 2 uM after 24 hrs by RT-PCR method. The format is ADME. In outline:
as §1

In data set [15] the test system is Fusobacterium nucleatum. The data set is described as follows: Inhibition of Fusobacterium nucleatum AI-2-mediated biofilm formation of Porphyromonas gingivalis ATCC 33277 assessed as biofilm formation at 2 uM incubated for 48 hrs under anaerobic condition by crystal violet staining-based assay (reference value: 100%). Set-up: scale not given: the % may be the effect or the level left. In short, it runs like this: as §3

Data set [16] has as its system Vibrio harveyi. As to the kind of experiment: Effect on Vibrio harveyi BB170 planktonic growth at 2 incubated for 9 hrs under aerobic condition by spectrophotometric method. Set-up: concentration or dose not given beside the values. The note with it: in vitro.
Data set [17] has as its system Fusobacterium nucleatum. As to the kind of experiment: Inhibition of Fusobacterium nucleatum ATCC 25586 planktonic growth at […] incubated for 48 hrs under anaerobic condition by spectrophotometric method. Format: organism-based. In outline: as §4
A short description of data set [18]: Cytotoxicity against human gingival fibroblasts assessed as effect on cell viability at 2 uM incubated for 24 hrs by CCK8 assay. In short, it runs like this:
as §2

Data set [19] has as its system Fusobacterium nucleatum. The data set is described as follows: Inhibition of Fusobacterium nucleatum AI-2-mediated biofilm formation of Fusobacterium nucleatum ATCC 25586 assessed as biofilm average depth at 2 uM incubated for 48 hrs under anaerobic condition by confocal laser scanning microscopic method (reference value: 5.37 um).
The subject of data set [20] is Fusobacterium nucleatum. As to the kind of experiment: Inhibition of Fusobacterium nucleatum AI-2-mediated biofilm formation of Tannerella forsythia ATCC 43037 assessed as biofilm formation at 2 uM incubated for 48 hrs under anaerobic condition by crystal violet staining-based assay (reference value: 100%). Set-up: scale not given: the % may be the effect or the level left. In outline:
as §3

Data set [21] has as its system Porphyromonas gingivalis. The data set is described as follows: Inhibition of Porphyromonas gingivalis ATCC 33277 planktonic growth at […] incubated for 48 hrs under anaerobic condition by spectrophotometric method. The format is organism-based. In outline:
as §4

Data set [22] deals with Fusobacterium nucleatum. As to the kind of experiment: Inhibition of Fusobacterium nucleatum ATCC 25586 AI-2 assessed as decrease in biofilm formation at 0.2 to 2 uM.

Active and inactive are the calls of the source. The calls are words filed in the database; no cut-off is given here.

Turning to `CCCCOc1cccc2c1C(=O)OC2=C(Br)Br`, the inhibition entry in data set [1] was “inactive”.
Turning to `Cc1ccc2c(c1)C(=C(Br)Br)OC2=O`, the Activity was 1.94 µm in [2]; “Non-Toxic” in [3]; 0.38 um3/um2 in [4]; 2.05 µm in data set [5]; “Non-Toxic” in data set [6]; “Non-Toxic” in [7]. The Activity in [8] was 32.1%; in [9], 0.59 um3/um2; in data set [11] it was “Non-Toxic”; in data set [12], “Non-Toxic”; in data set [13], 0.29 um3/um2; in data set [14], “Non-Toxic”. The Activity was 34.7% in data set [15]; “Non-Toxic” in data set [16]; “Non-Toxic” in [18]; 1.87 µm in data set [19]; 33.5% in data set [20]. Also, the “growth inhibition (GI)” value in data set [10], in [17] and in [21] was “Non-Toxic” each time. Besides, the inhibition entry in data set [1] was “Active”.
Regarding `O=C1OC(=C(Br)Br)c2ccccc21`, the inhibition result in [1] was “inactive”. For the same compound, the inhibition result in [22] is “Active”.
As for `CCOc1cccc2c1C(=O)OC2=C(Br)Br`, in data set [1], the inhibition entry is “inactive”.
As for `O=C1OC(=C(Br)Br)C2CCCCC12` (stereo unspecified), the inhibition result in data set [1] was “inactive”.
Turning to `CCCCCOc1cccc2c1C(=O)OC2=C(Br)Br`, the inhibition entry in [1] was “inactive”.
As to `O=C1OC(=C(Br)Br)C2=C1CCCC2`, the inhibition entry in [1] was “inactive”.
With `CCCOc1ccc2c(c1)C(=C(Br)Br)OC2=O`, the inhibition entry in data set [1] is “inactive”.
Turning to `O=C1OC(=C(Br)Br)C2CCCC12` (stereo unspecified), the Activity is 2.27 µm in [2]; “Non-Toxic” in data set [3]; 0.39 um3/um2 in data set [4]; 2.05 µm in data set [5]; “Non-Toxic” in data set [6]; “Non-Toxic” in data set [7]. Further, the Activity in data set [8] was 38.8%; in data set [9], 0.93 um3/um2; in [11] it was “Non-Toxic”; in data set [12], “Non-Toxic”; in data set [13], 0.31 um3/um2; in [14] it was “Non-Toxic”. Also, the Activity was 48.4% in data set [15]; “Non-Toxic” in data set [16]; “Non-Toxic” in data set [18]; 1.82 µm in data set [19]; 57.8% in data set [20]. The “growth inhibition (GI)” value in data set [10], in data set [17] and in [21] was “Non-Toxic” each time. The inhibition entry in data set [1] and in data set [22] was “Active” in each case.
For the compound `O=C1OC(=C(Br)Br)C2=C1CCC2`, the inhibition result in data set [1] is “inactive”.
For `CCCCOc1ccc2c(c1)C(=C(Br)Br)OC2=O`, the inhibition result in data set [1] was “inactive”.
As to `Cc1cccc2c1C(=O)OC2=C(Br)Br`, the Activity in data set [2] is 2.41 µm; in data set [3], “Non-Toxic”; in data set [4] it was 0.32 um3/um2; in [5], 1.97 µm; in [6], “Non-Toxic”; in [7], “Non-Toxic”. Besides, the Activity is 33.2% in data set [8]; 0.88 um3/um2 in data set [9]; “Non-Toxic” in data set [11]; “Non-Toxic” in [12]; 0.27 um3/um2 in [13]; “Non-Toxic” in [14]. In addition, the Activity in data set [15] was 29.3%; in data set [16], “Non-Toxic”; in [18], “Non-Toxic”; in [19], 1.72 µm; in data set [20], 53.5%. Besides, the “growth inhibition (GI)” value in [10], in data set [17] and in data set [21] was “Non-Toxic” in each case. The inhibition entry in [1] is “Active”.
On to `CCCCCOc1ccc2c(c1)C(=C(Br)Br)OC2=O`, for which, in data set [1], the inhibition result was “inactive”.
With `O=C1C=C(Br)/C(=C/Br)O1`, the Activity in data set [2] was 2.18 µm; in data set [3], “Toxic”; in [4], 0.42 um3/um2; in data set [5], 2.05 µm; in data set [8] it was 55.6%; in [9], 0.77 um3/um2. The Activity result in data set [12] is “Toxic”; in data set [13] it was 0.3 um3/um2; in data set [14], “Toxic”; in data set [15], 39.2%; in data set [16], “Toxic”; in data set [19], 2.02 µm. Moreover, the Activity in [20] amounted to 47.4%. The inhibition entry in data set [1] was “Active”.
As for `CCOc1ccc2c(c1)C(=C(Br)Br)OC2=O`, the inhibition entry in [1] is “inactive”.
For the compound `CCCOc1cccc2c1C(=O)OC2=C(Br)Br`, the inhibition entry in [1] is “inactive”.
